In PubChem BioAssay AID2300 (The Scripps Research Institute Molecular Screening Center, 2010):
Hit rate of the full screen: of about 320,000 compounds, about 380 (0.12%) were called active.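 The calls were made as follows: active = percent inhibition above the cutoff of mean plus 3 SD of all tested compounds, set per screening campaign (cut at about 20% in these data); inactive = the rest.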 The sample as a whole holds a higher share of actives than the screen did.

biological target: Photoreceptor-specific nuclear receptor (Homo sapiens) (UniProt Q9Y5X4); test: disruption of NR2E3 corepressor interaction – biochemical, TR-FRET, GST-NR2E3, biotin-RetCOR, NR2E3 agonist project, primary screen (AID 2300); settings: 1536-well, at 4.78 µM, active compounds read high;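 also: 0% = DMSO wells and 100% = biotin wells as full block of FRET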
Sequence (Q9Y5X4 whole entry, looked up): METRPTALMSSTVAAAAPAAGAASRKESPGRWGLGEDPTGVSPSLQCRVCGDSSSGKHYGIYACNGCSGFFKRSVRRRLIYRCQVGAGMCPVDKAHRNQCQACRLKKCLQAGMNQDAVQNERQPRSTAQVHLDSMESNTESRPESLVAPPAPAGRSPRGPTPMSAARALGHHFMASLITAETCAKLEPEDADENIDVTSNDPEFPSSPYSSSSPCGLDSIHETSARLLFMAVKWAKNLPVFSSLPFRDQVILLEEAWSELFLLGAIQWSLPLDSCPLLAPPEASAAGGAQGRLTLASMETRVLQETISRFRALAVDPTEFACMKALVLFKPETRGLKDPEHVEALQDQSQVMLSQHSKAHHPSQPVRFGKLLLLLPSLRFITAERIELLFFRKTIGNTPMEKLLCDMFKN
Procedure, shortened: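 system = GST-tagged NR2E3 plus biotinylated RetCOR corepressor | input = 1.35 nM GST-NR2E3 | also added = 7 nM biotin-RetCOR | schedule = 5 h incubation at 4 °C | measured by = TR-FRET with europium anti-GST and streptavidin-D2, 340 nm excitation | read-out = percent loss of FRET ratio relative to control wells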

Inhibition of corepressor binding, inactive:
O=C(CCNS(=O)(=O)c1cccs1)N1CCN(c2ccc(F)cc2)CC1 0.06%
O=C1NC(c2ccccc2)=NC1(Nc1ccccn1)C(F)(F)F (stereo not given) 0.74%
CCCc1cc(=O)[nH]c(SCC(=O)Nc2sc3c(c2C#N)CCCC3)n1 1.75%
CCCOC1CCCN(Cc2cn(C)nc2-c2ccccc2F)C1 (stereo not given) -1.73%
O=C(NCc1ccccn1)c1ccc2nc(-c3ccco3)c(-c3ccco3)nc2c1 9.85%
CCOc1ccc(NC(=O)N2CC=C(n3c(=O)[nH]c4ccccc43)CC2)cc1 1.76%
CC1CCN(S(=O)(=O)c2ccc3c(c2)n(C)c(=O)n3C)CC1 0.8%
COC(=O)C1(C)NC(c2ccccc2OC)C2C(=O)N(c3ccccc3)C(=O)C21 (stereo not given) 1.42%
CCc1ccc(S(=O)(=O)Nc2cc3c(cc2N2CCCCC2)n(C)c(=O)c(=O)n3C)cc1 -2.2%
N#C/C(C(=S)Nc1ccccc1)=C1/NN=C(N2CCOCC2)N1c1ccccc1 -1.05%
CCN(CC)Cc1csc2ccc(Br)cc12 -3.8%
Cc1ccc(-c2nc(CSCC(=O)NC3CCN(Cc4ccccc4)CC3)c(C)o2)cc1 1.78%
CCOC(=O)N1CCC(=NNC(N)=O)CC1 0.68%
CC(C)(C)NC(=O)/C(=C/c1cccnc1)NC(=O)c1ccco1 -5.01%
C=CCNC(=O)CSc1nc2sc(C)c(C)c2c(=O)[nH]1 -1.07%
CCCCC(=O)Nc1c2c(nn1-c1ccc([N+](=O)[O-])cc1)CS(=O)(=O)C2 2.14%
O=C(/C=C/c1cccc([N+](=O)[O-])c1)NCCSCc1ccco1 0.28%
Cc1ccc(C(=O)COC(=O)c2cccc(N3C(=O)c4c(C)nc5ccccc5c4C3=O)c2)cc1C -4.34%
COc1cccc(CNC(=O)c2cccnc2Sc2ccc(Cl)cc2)c1 0.2%
COCC(=O)N1CCCC(C(=O)c2ccc(C(F)(F)F)cc2)C1 (stereo not given) 3.84%
Cc1ccc(C(C)C)c(OCc2nnc(SCC(=O)Nc3nccs3)n2C)c1 2.5%
COc1ccc(N2CCN(C(=O)C3CCN(S(=O)(=O)c4ccc(C)cc4)CC3)CC2)cc1 6.37%
CSc1sc(C)cc1C1C(C#N)=C(N)N(c2cccnc2)C2=C1C(=O)CCC2 (stereo not given) 0.82%
O=S(=O)(Nc1n[nH]c(C(F)(F)F)n1)c1ccccc1 6.01%
CCN1CCN(C(=O)C2(NC(=O)Nc3cccc(F)c3)CCCCC2)CC1 2.38%
O=C(CCCCO)c1ccc(O)c(Cl)c1 -2.2%
CC(=O)Nc1ccc(N2CCOCC2)c(C(=O)Nc2cccc(C)c2)c1 0.26%
CCCCSc1nc2c(c(=O)n1CC)SC(C)C2 (stereo not given) 4.84%
Cc1cc(C)c(C)c(S(=O)(=O)N2CCN(C(=O)c3ccc4c(=O)n5c(nc4c3)CCC5)CC2)c1C -2.52%
CCCOn1c(-n2nc(C)cc2C)nc2ccccc2c1=O -0.33%
CC(=O)N=c1ncn(CC(COC(C)=O)OC(C)=O)c2nc[nH]c12 (stereo not given) 0.37%
CC1(C)CC(O)C(CCC(O)c2ccccc2)C(C)(C)N1 (stereo not given) 0.53%
COc1ccc2c3c1O[C@H]1C[C@@H](O)C=C[C@@]31CCN(C)C2 4.69%
Cc1ccc(S(=O)(=O)NC2(C(F)(F)F)NC(=O)N(CCc3ccccc3)C2=O)cc1 (stereo not given) 1.1%
O=C(CCc1ccc(S(=O)(=O)N2CCOCC2)cc1)Nc1ccc2ccccc2c1 0.61%
O=[N+]([O-])/C(N=Nc1ccccc1)=N\Nc1ccccc1 -0.3%
Oc1c(Br)cc(/C=N/NC(=S)NCC2CCCO2)cc1Br (stereo not given) 1.11%
CCCCCCSc1nsc(N)n1 3.46%
O=C(c1ccc(Br)o1)N(c1ccccn1)C1CCCCC1 -1.56%
O=C(COC(=O)Cc1ccc(Br)cc1)Nc1c(F)c(F)c(F)c(F)c1F -1.39%
CC(=O)Nc1sc2c(c1C(c1cccc(F)c1)N1CCN(CCO)CC1)CCCC2 (stereo not given) 2.91%
CCOc1cc(C2/C(=C(/O)c3ccc(S(=O)(=O)N4CCCCC4)cc3)C(=O)C(=O)N2CCOC)ccc1O (stereo not given) 0.08%
NS(=O)(=O)c1ccc(NC2=CC(c3ccc(F)cc3)N(c3ccc(S(N)(=O)=O)cc3)C2=O)cc1 (stereo not given) 1.09%
CC(=O)N1CCC(C(=O)Nc2nc(-c3ccccc3)ns2)CC1 1.17%
Cc1ccc2c(c1)N(CC(=O)N1CCC(C)CC1)C(=O)c1cccnc1O2 3.77%
Cc1c(Cl)cccc1NC(=O)[C@@]1(CC(=O)O)CC(/C=C/c2ccccc2)=NO1 -2.16%
NC(=S)c1ccc(C(N)=S)o1 2.26%
NC(=O)c1cc(S(=O)(=O)NCCCc2ccco2)cs1 2.54%
O=C(NCCCNC(=O)NC1CCCCC1)NC1CCCCC1 1.65%
O=C1C(=O)N(CCCN2CCOCC2)C(c2ccc([N+](=O)[O-])cc2)/C1=C(\O)c1ccc2c(c1)OCCO2 (stereo not given) 2.15%
CCOc1cc(NC(=O)CCl)c(OCC)cc1NC(C)=O -2.07%
ONC(=Nc1ccccc1)c1ccccc1Cl -0.75%
CCCC(=O)N1CCC(CCC(=O)NC2CC2)CC1 0.01%
CN(Cc1ccccc1F)C(=O)C(Cc1ccccc1)NC(=O)c1ccccc1 (stereo not given) 0.68%
COc1ccccc1C(C)NC(=O)Cc1ccsc1 (stereo not given) 2.21%

Inhibition of corepressor binding, active:
N#Cc1c(N)nc2c3c(sc(=N)c2c1N)NC(=O)CC3c1ccccc1Cl (stereo not given) 27.7%
CC(=O)c1sc2nc(SCC(=O)N3CCCCC3)[nH]c(=O)c2c1C 29.3%
O=C(Oc1ccccc1)Oc1ccc2c(c1)oc(=O)c1ccccc12 26%
CN(Cc1ccccc1)Cc1ccccc1F 24.1%
COCCNC(=O)Nc1ccc2nc(-c3ccco3)c(-c3ccco3)nc2c1 30.4%
